Tests used:
Format in all cases: functional
MLM = assay: Cytotoxicity against human MLM melanoma cell line.; settings: read-out: ED50 (the source's name)
Summary of the method: (§1)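 MTT colorimetric assay run in the Purdue Cell Culture Laboratory. Poorly water-soluble compounds were serially diluted in DMSO and added as 0.5 μL aliquots per well. Cells were incubated with compound for 6 days before MTT was added. […] The reported ED50 is the mean of two determinations.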

A549 = assay: Compound was evaluated for cytotoxicity against human A-549 non-small cell lung cancer cell line.; settings: read-out: ED50 (the source's name); summary of the method: as §1
MCF7 = assay: Cytotoxicity against human MCF-7 breast cancer cell line.; settings: read-out: ED50 (the source's name); summary of the method: as §1
HT-29 = assay: Cytotoxicity against human HT-29 colon cell line.; settings: read-out: ED50 (the source's name); summary of the method: as §1
Bos taurus = species on record: Bos taurus; assay: Inhibition of tubulin polymerization
Summary of the method: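 Bovine brain tubulin, purified to electrophoretic homogeneity, was preincubated at 37 °C with a range of compound concentrations and then chilled on ice. GTP was added and polymerization followed at 37 °C by turbidity at 350 nm. Extent was read at 20 min against two controls per experiment, and IC50 was determined graphically. Actives were run in ≥3 independent assays, inactives (IC50 > 40 μM) in ≥2.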

SK-MEL-5 = assay: Compound was evaluated for cytotoxicity against human SKMEL-5 melanoma cell line.; settings: read-out: ED50 (the source's name); summary of the method: as §1

Row | SMILES | IC50 (Bos taurus) | EC50 (MLM) | EC50 (A549) | EC50 (MCF7) | EC50 (HT-29) | EC50 (SK-MEL-5)
1 | COc1cc(/C=C\c2ccc(C(C)C)cc2)cc(OC)c1OC | 12 µM |  |  | 1.4 µM | 2.4 µM | 
2 | COc1ccc(/C=C\c2cc(OC)c(OC)c(OC)c2)cc1 | 2.5 µM | 1.6 µM |  |  | 2.6 µM | 2.6 µM
3 | COc1cc2ccc3c(OC)cccc3c2c(OC)c1OC | > 40 µM | > 25 µM | > 25 µM | 14.6 µM | 9.3 µM | 12 µM
4 | COc1ccc2c(ccc3cc(OC)c(OC)c(OC)c32)c1 | > 40 µM | > 25 µM | > 25 µM | > 25 µM | > 25 µM | > 25 µM
5 | COC(=O)/C(=C/c1ccc(OC)cc1)c1cc(OC)c(OC)c(OC)c1 | > 40 µM | 9.6 µM | 1.1 µM | 2 µM | 0.5 µM | 6.4 µM
6 | COc1cccc(/C=C(/C(=O)O)c2cc(OC)c(OC)c(OC)c2)c1 | > 40 µM | > 25 µM | 0.025 µM | > 25 µM | 0.12 µM | 0.05 µM
7 | COc1ccc2c(c1)CN1CCc3c(cc(OC)c(OC)c3OC)C1C2 (stereo not drawn) | > 40 µM | > 25 µM | > 25 µM | > 25 µM | > 25 µM | > 25 µM
8 | COc1ccc(C2Cc3cc(OC)c(OC)c(OC)c3C2)cc1 (stereo not drawn) | > 40 µM | > 25 µM | > 25 µM | > 25 µM | 12.8 µM | 19.5 µM
9 | COc1ccc(C(=O)c2nccc3c(OC)c(OC)c(OC)cc23)cc1 | > 40 µM | > 25 µM | > 25 µM | > 25 µM | > 25 µM | > 25 µM
10 | COc1cc(/C=C/c2ccc(SC)cc2)cc(OC)c1OC | > 40 µM | 7.3 µM | 0.47 µM | 0.059 µM | 0.083 µM | 0.28 µM
11 | COc1cc(CCc2ccc(OCCN(C)C)cc2)cc(OC)c1OC | > 40 µM | > 25 µM | > 25 µM | 10.3 µM | 9.8 µM | 11.4 µM
12 | COc1cc(/C=C/c2ccc(C(C)C)cc2)cc(OC)c1OC | > 40 µM | > 25 µM | 9.8 µM | 18.4 µM | 6.8 µM | 11.1 µM
13 | COC(=O)/C(=C/c1cccc(OC)c1)c1cc(OC)c(OC)c(OC)c1 | > 40 µM | 15.5 µM | 1.3 µM | 1.3 µM | 0.7 µM | 1.5 µM
14 | COC(=O)C(Cc1cc(OC)c(OC)c(OC)c1)c1ccc(OC)cc1 (stereo not drawn) | > 40 µM | > 25 µM | > 25 µM | > 25 µM | > 25 µM | > 25 µM
15 | COc1ccc(/C=C\c2cc(OC)c(OCc3ccccc3)c(OC)c2)cc1 | > 40 µM | > 25 µM | 1.04 µM | 1.92 µM | 0.95 µM | 0.61 µM
16 | COc1ccc2ccc3cc(OC)c(OC)c(OC)c3c2c1 | > 40 µM | > 25 µM | > 25 µM | > 25 µM | 1.1 µM | 12.5 µM
17 | COc1cc2ccc3cccc(OC)c3c2c(OC)c1OC | > 40 µM | 21.4 µM | 5.7 µM | 1.8 µM | 1.9 µM | 1.3 µM
18 | COc1ccc(/C=C/c2cc(OC)c(OC(C)=O)c(OC)c2)cc1 | > 40 µM | 21 µM | 16.4 µM | 19.4 µM | 11.7 µM | 10.2 µM
19 | COc1ccc(/C=C/c2cc(OC)c(OCc3ccccc3)c(OC)c2)cc1 | > 40 µM | > 25 µM | > 25 µM | > 25 µM | 17.8 µM | > 25 µM
20 | COc1cc(/C=C\c2ccc(C(C)(C)C)cc2)cc(OC)c1OC | > 40 µM | 4.32 µM | 1.02 µM | 1.57 µM | 0.88 µM | 0.21 µM
21 | CCOc1ccc(/C=C\c2cc(OC)c(OC)c(OC)c2)cc1 | 2.7 µM |  | 1.6 µM | 9.6 µM | 1.8 µM | 2.5 µM
22 | CCNC(=O)/C(=C/c1ccc(OC)cc1)c1cc(OC)c(OC)c(OC)c1 | > 40 µM | > 25 µM | 3.4 µM | 3.7 µM | 1.8 µM | 7.05 µM
23 | COc1ccc(C(O)c2cc(OC)c(OC)c(OC)c2)cc1 (stereo not drawn) | > 40 µM | 16.8 µM | 1.5 µM | 1.9 µM | 1.2 µM | 1.5 µM
24 | COc1ccc(C(Cc2cc(OC)c(OC)c(OC)c2)C(=O)O)cc1 (stereo not drawn) | > 40 µM | > 25 µM | 14.3 µM | > 25 µM | 9.4 µM | 7.4 µM
25 | CCCOc1ccc(CCc2cc(OC)c(OC)c(OC)c2)cc1 | > 40 µM | 15 µM | 7.2 µM | 3.9 µM | 6.4 µM | 6.7 µM
26 | COc1ccc(/C=C(/C(=O)O)c2cc(OC)c(OC)c(OC)c2)cc1 | > 40 µM | > 25 µM | 13.9 µM | 12.8 µM | 8.4 µM | 9.1 µM
27 | CCOc1ccc(/C=C/c2cc(OC)c(OC)c(OC)c2)cc1 | > 40 µM |  |  | 7.5 µM | 1.49 µM | 1.17 µM
28 | COc1ccc(/C=C\c2cc(OC)c(OC)c(OC)c2)cc1O [COMBRETASTATIN A4] |  | 0.00043 µM | 0.00032 µM | 0.0056 µM | 0.01 µM | 0.00014 µM

Now from value to molecule, other results behind:

Row | IC50 (Bos taurus) | SMILES | EC50 (MLM) | EC50 (A549) | EC50 (MCF7) | EC50 (HT-29) | EC50 (SK-MEL-5)
29 | 15 µM | COc1ccc(Cc2cc(OC)c(OC)c(OC)c2)cc1 | 1.3 µM | 1.5 µM | 1.9 µM | 1.3 µM | 1.2 µM
30 | > 40 µM | COc1ccc(C(C#N)Cc2cc(OC)c(OC)c(OC)c2)cc1 (stereo not drawn) | 21.1 µM | 11.5 µM | 14.3 µM | 9.4 µM | 6.4 µM
31 | > 40 µM | CCN(CC)CCOC(=O)/C(=C/c1cccc(OC)c1)c1cc(OC)c(OC)c(OC)c1 | > 25 µM | 7.7 µM | 10.4 µM | > 25 µM | 6.7 µM
32 | > 40 µM | COc1ccc(CC2c3cc(OC)c(OC)c(OC)c3CCN2C)cc1 (stereo not drawn) | > 25 µM | 11.4 µM | 22.7 µM | 9.7 µM | 8.8 µM
33 | 10 µM | CCOc1ccc(CCc2cc(OC)c(OC)c(OC)c2)cc1 | 0.27 µM | 0.19 µM | 0.19 µM | 0.18 µM | 0.17 µM
34 | > 40 µM | COc1ccc2cc3n(c(=O)c2c1)CCc1c-3cc(OC)c(OC)c1OC | > 25 µM | > 25 µM | > 25 µM | > 25 µM | > 25 µM
35 | > 40 µM | CCN(CC)CCOC(=O)/C(=C/c1ccc(OC)cc1)c1cc(OC)c(OC)c(OC)c1 | > 25 µM | 1.8 µM | 2.1 µM | 2.8 µM | 2.7 µM
36 | > 40 µM | COc1ccc(/C(=C\c2cc(OC)c(OC)c(OC)c2)C(=O)O)cc1 | > 25 µM | 5.2 µM | 1.9 µM | 5.9 µM | 2.3 µM
37 | 2 µM | COc1cc(/C=C\c2ccc(C)cc2)cc(OC)c1OC | 0.0066 µM | 0.00094 µM | 0.024 µM | 0.0023 µM | 0.00083 µM
38 | > 40 µM | COc1ccc(/C=C/c2ccc(OC)c(OC)c2)cc1 | > 25 µM | 11.7 µM | > 25 µM | > 25 µM | > 25 µM
39 | > 40 µM | COc1ccc(C(=O)c2c3cc(OC)c(OC)c(OC)c3cc[n+]2C)cc1 | > 25 µM | > 25 µM | > 25 µM | > 25 µM | > 25 µM
40 | > 40 µM | COc1cc(/C=C/c2ccc(C(C)(C)C)cc2)cc(OC)c1OC | > 25 µM | > 25 µM | > 25 µM | > 25 µM | > 25 µM
41 | 7.4 µM | COc1ccc(C(=O)c2cc(OC)c(OC)c(OC)c2)cc1 | 1.3 µM | 1.1 µM | 1.5 µM | 1.3 µM | 1.2 µM
42 | 7.9 µM | COc1ccc(CCc2cc(OC)c(OC)c(OC)c2)cc1 | 1.8 µM | 1.8 µM | 1.6 µM | 2.5 µM | 1.4 µM
43 | 6 µM | CCCOc1ccc(/C=C\c2cc(OC)c(OC)c(OC)c2)cc1 | 0.065 µM | 0.039 µM | 0.66 µM | 0.028 µM | 0.014 µM
44 | 21 µM | COc1cc(CCc2ccc(C)cc2)cc(OC)c1OC | 1.4 µM | 0.18 µM | 0.22 µM | 0.1 µM | 0.27 µM
45 | 24 µM | COc1ccc(/C=C\c2cc(OC)c(OC(C)=O)c(OC)c2)cc1 | > 25 µM | 21.5 µM | > 25 µM | 8.7 µM | 0.6 µM
46 | 35 µM | CNC(=O)/C(=C/c1ccc(OC)cc1)c1cc(OC)c(OC)c(OC)c1 | 93 µM | 2.4 µM | 5 µM | 2.6 µM | 2.4 µM
47 | 6.2 µM | COc1cc(/C=C\c2ccc(SC)cc2)cc(OC)c1OC | 0.0033 µM | 0.00019 µM | 0.0054 µM | 1.8e-06 µM | 4e-06 µM
